Results reported in ChEMBL document CHEMBL1136227, “Regulation of gene expression by synthetic dimerizers with novel specificity” (Bioorg Med Chem Lett, 2003).

Tests used:
[1] = target: Peptidyl-prolyl cis-trans isomerase FKBP1A (Homo sapiens, UniProt P62942, F36V); experiment: Inhibition of binding to Phe36Val (F36V) mutant of FK506 binding protein 12
Outline: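 Fluorescence polarization competition assay with F36V-FKBP12, testing monomeric FKBP ligands. IC50 = monomer concentration reducing probe binding by 50%.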

HT-1080 [2] = experiment: (§1) Compound was induced transcription in transiently transfected with constructs encoding separate DNA-binding domain and activation domain proteins in HT1080 human fibrosarcoma cells; assay type: functional, cell-based
Outline: (§2)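 HT1080 human fibrosarcoma cells, transiently or stably transfected with separate DNA-binding domain and activation domain fusions, each carrying three tandem F36V-FKBP copies, plus a SEAP reporter responsive to the reconstituted factor. Dimerizer titrated; secreted SEAP measured. EC50 = dimerizer concentration giving 50% of peak SEAP expression; peak level also expressed relative to a reference dimerizer.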

HT-1080 [3] = experiment: (§3) Compound was induced transcription stably transfected with constructs encoding separate DNA-binding domain and activation domain proteins in HT1080 human fibrosarcoma cells; assay type: functional; outline: as §2
HT-1080 [4] = experiment: as §1; assay type: functional; outline: as §2
HT-1080 [5] = experiment: as §3; assay type: functional, cell-based; outline: as §2
HT-1080 [6] = experiment: Compound was induced transcription stably transfected with constructs encoding separate DNA-binding domain and activation domain proteins in HT1080 human fibrosarcoma cells; No induction; assay type: functional, cell-based; outline: as §2
HT-1080 [7] = experiment: Compound was induced transcription stably transfected with constructs encoding separate DNA-binding domain and activation domain proteins in HT1080 human fibrosarcoma cells;No induction; assay type: functional, cell-based; outline: as §2

Peptidyl-prolyl cis-trans isomerase FKBP1A, sequence (P62942 2-108 F37V limits assumed): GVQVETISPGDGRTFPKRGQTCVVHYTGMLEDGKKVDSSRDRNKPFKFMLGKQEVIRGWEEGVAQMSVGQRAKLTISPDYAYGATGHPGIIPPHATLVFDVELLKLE

IC50 [1] [nM] | EC50 (HT-1080 [2]) [nM] | Structure (SMILES) | Expression (HT-1080 [4]) [%] | also measured
8.2 | – | COc1ccc(CC[C@@H](OC(=O)[C@@H]2CCCCN2C(=O)[C@@H](C)c2cc(OC)c(OC)c(OC)c2)c2cccc(OCC(=O)O)c2)cc1OC | – | –
64 | – | CCC(CC)NC(=O)N1CCCC[C@H]1C(=O)O[C@H](CCc1ccc(OC)c(OC)c1)c1cccc(OCC(=O)O)c1 | – | –
15 | – | CC[C@H](C(=O)N1CCCC[C@H]1C(=O)O[C@H](CCc1cccnc1)c1cccc(OCC(=O)O)c1)c1cc(OC)c(OC)c(OC)c1 | – | –
– | 11 | CCC(CC)NC(=O)N1CCCC[C@H]1C(=O)O[C@H](CCc1ccc(OC)c(OC)c1)c1cccc(OCC(=O)NCCNC(=O)COc2cccc([C@@H](CCc3ccc(OC)c(OC)c3)OC(=O)[C@@H]3CCCCN3C(=O)NC(CC)CC)c2)c1 | 138 | Expression (HT-1080 [3]): 106%; EC50 (HT-1080 [5]): 19 nM
– | 82 | CC[C@H](C(=O)N1CCCC[C@H]1C(=O)O[C@H](CCc1cccnc1)c1cccc(OCC(=O)NCCNC(=O)COc2cccc([C@@H](CCc3cccnc3)OC(=O)[C@@H]3CCCCN3C(=O)[C@@H](CC)c3cc(OC)c(OC)c(OC)c3)c2)c1)c1cc(OC)c(OC)c(OC)c1 | 29 | EC50 (HT-1080 [6]): No induction
5.5 | – | CC[C@H](C(=O)N1CCCC[C@H]1C(=O)O[C@H](CCc1ccccc1)c1cccc(OCC(=O)O)c1)c1cc(OC)c(OC)c(OC)c1 | – | –
44 | – | CCC(C)(C)C(=O)C(=O)N1CCCC[C@H]1C(=O)O[C@H](CCc1ccc(OC)c(OC)c1)c1cccc(OCC(=O)O)c1 | – | –
26 | – | CC[C@H](C(=O)N1CCCC[C@H]1C(=O)O[C@H](CCc1ccc(OC)c(OC)c1)c1cccc(OCC(=O)O)c1)c1ccc2c(c1)OCO2 | – | –
– | 4 | CC[C@H](C(=O)N1CCCC[C@H]1C(=O)O[C@H](CCc1ccc(OC)c(OC)c1)c1cccc(OCC(=O)NCCNC(=O)COc2cccc([C@@H](CCc3ccc(OC)c(OC)c3)OC(=O)[C@@H]3CCCCN3C(=O)[C@@H](CC)c3ccccc3)c2)c1)c1ccccc1 | 100 | Expression (HT-1080 [3]): 100%; EC50 (HT-1080 [5]): 8 nM
– | 6 | CC[C@H](C(=O)N1CCCC[C@H]1C(=O)O[C@H](CCc1ccc(OC)c(OC)c1)c1cccc(OCC(=O)NCCNC(=O)COc2cccc([C@@H](CCc3ccc(OC)c(OC)c3)OC(=O)[C@@H]3CCCCN3C(=O)[C@@H](CC)c3ccc4c(c3)OCO4)c2)c1)c1ccc2c(c1)OCO2 | 105 | Expression (HT-1080 [3]): 53%; EC50 (HT-1080 [5]): 9 nM
– | 189 | CO[C@H]1C[C@@H](C)C/C(C)=C/[C@@H](C/C=C/CC2/C=C(\C)C[C@H](C)C[C@H](OC)[C@H]3O[C@@](O)(C(=O)C(=O)N4CCCCC4C(=O)O[C@H](/C(C)=C/[C@@H]4CC[C@@H](O)[C@H](OC)C4)[C@H](C)[C@@H](O)CC2=O)[C@H](C)C[C@H]3OC)C(=O)C[C@H](O)[C@@H](C)[C@@H](/C(C)=C/[C@@H]2CC[C@@H](O)[C@H](OC)C2)OC(=O)C2CCCCN2C(=O)C(=O)C2O[C@H]1[C@H](OC)C[C@H]2C (some centres undefined) | 39 | EC50 (HT-1080 [6]): No induction
– | 4 | COc1ccc(CC[C@@H](OC(=O)[C@@H]2CCCCN2C(=O)[C@@H](C)c2cc(OC)c(OC)c(OC)c2)c2cccc(OCC(=O)NCCNC(=O)COc3cccc([C@@H](CCc4ccc(OC)c(OC)c4)OC(=O)[C@@H]4CCCCN4C(=O)[C@@H](C)c4cc(OC)c(OC)c(OC)c4)c3)c2)cc1OC | 89 | EC50 (HT-1080 [7]): No induction
– | 177 | CCC(C)(C)C(=O)C(=O)N1CCCC[C@H]1C(=O)O[C@H](CCc1ccc(OC)c(OC)c1)c1cccc(OCC(=O)NCCNC(=O)COc2cccc([C@@H](CCc3ccc(OC)c(OC)c3)OC(=O)[C@@H]3CCCCN3C(=O)C(=O)C(C)(C)CC)c2)c1 | 149 | Expression (HT-1080 [3]): 17%; EC50 (HT-1080 [5]): 294 nM
12 | – | CC[C@@H]1/C=C(\C)C[C@H](C)C[C@H](OC)[C@H]2OC(C(=O)C(=O)N3CCCCC3C(=O)O[C@H](/C(C)=C/[C@@H]3CC[C@@H](O)[C@H](OC)C3)[C@H](C)[C@@H](O)CC1=O)[C@H](C)C[C@H]2OC (some centres undefined) | – | –
– | 20 | COc1ccc(CC[C@@H](OC(=O)[C@@H]2CCCCN2C(=O)Cc2ccccc2)c2cccc(OCC(=O)NCCNC(=O)COc3cccc([C@@H](CCc4ccc(OC)c(OC)c4)OC(=O)[C@@H]4CCCCN4C(=O)Cc4ccccc4)c3)c2)cc1OC | 150 | Expression (HT-1080 [3]): 7%; EC50 (HT-1080 [5]): 10 nM
– | 57 | CC[C@H](C(=O)N1CCCC[C@H]1C(=O)O[C@H](CCc1ccccc1)c1cccc(OCC(=O)NCCNC(=O)COc2cccc([C@@H](CCc3ccccc3)OC(=O)[C@@H]3CCCCN3C(=O)[C@@H](CC)c3cc(OC)c(OC)c(OC)c3)c2)c1)c1cc(OC)c(OC)c(OC)c1 | 97 | EC50 (HT-1080 [6]): No induction
8.2 | – | CC[C@H](C(=O)N1CCCC[C@H]1C(=O)O[C@H](CCc1ccc(OC)c(OC)c1)c1cccc(OCC(=O)O)c1)c1cc(OC)c(OC)c(OC)c1 (stereo in doubt; form 1) | – | –
– | 3 | CC[C@H](C(=O)N1CCCC[C@H]1C(=O)O[C@H](CCc1ccc(OC)c(OC)c1)c1cccc(OCC(=O)NCCNC(=O)COc2cccc([C@@H](CCc3ccc(OC)c(OC)c3)OC(=O)[C@@H]3CCCCN3C(=O)[C@@H](CC)c3cc(OC)c(OC)c(OC)c3)c2)c1)c1cc(OC)c(OC)c(OC)c1 (stereo in doubt; form 1) [RIMIDUCID] | – | –
8.2 | – | CC[C@H](C(=O)N1CCCC[C@H]1C(=O)O[C@H](CCc1ccc(OC)c(OC)c1)c1cccc(OCC(=O)O)c1)c1cc(OC)c(OC)c(OC)c1 (stereo in doubt; form 2) | – | –
– | – | CC[C@H](C(=O)N1CCCC[C@H]1C(=O)O[C@H](CCc1ccc(OC)c(OC)c1)c1cccc(OCC(=O)NCCNC(=O)COc2cccc([C@@H](CCc3ccc(OC)c(OC)c3)OC(=O)[C@@H]3CCCCN3C(=O)[C@@H](CC)c3cc(OC)c(OC)c(OC)c3)c2)c1)c1cc(OC)c(OC)c(OC)c1 (stereo in doubt; form 2) [RIMIDUCID] | 79 | EC50 (HT-1080 [6]): No induction
